This passage reports IC50 and Ratio results from ChEMBL document CHEMBL1130282, “Syntheses and structure-activity relationships of taxoids derived from 14 beta-hydroxy-10-deacetylbaccatin III” (J Med Chem, 1997).

One experiment relates to A549. Description: Growth inhibition of human non-small-lung carcinoma (A549) cell line. The format is functional, cell-based.
For the next experiment, the system named is A121. Description: Growth inhibition of human ovarian carcinoma (A121) cell line. The format is functional, cell-based. The gist of the method: (§1)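 Cells seeded at 400/well, attached overnight, grown in RPMI-1640 with 5% fetal bovine serum and 5% Nu Serum. Taxanes in DMSO, diluted in medium, 72 h exposure, triplicate wells. Fixed with ice-cold 50% TCA (1 h, 4 °C), stained with 0.4% sulforhodamine B, dye dissolved in 10 mM Tris (pH 10.5), OD 570 nm. IC50 from sigmoid-Emax nonlinear regression, weighted by reciprocal squared predicted effect.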

The next experiment has as its system HT-29. The experiment is described as follows: Growth inhibition of human colon carcinoma (HT-29) cell line. The format is functional, cell-based. The gist of the method:
as §1

The subject of a further experiment is MCF7R. Description: Growth inhibition of human mammary carcinoma 180 fold resistant to doxorubicin (MCF-7-R) cell line. The format is functional, cell-based.
The next experiment concerns MCF7. Description: Growth inhibition of human mammary carcinoma (MCF-7) cell line. The format is functional, cell-based. The gist of the method:
as §1

The nature of experiment [1]: Ratio of growth inhibition (IC50) of MCF7-R / MCF-7 cell lines. The format is functional, Homo sapiens.

Consider `C/C=C/C(=O)O[C@H]1C(=O)[C@@]2(C)C([C@H](OC(=O)c3ccccc3)[C@]34OC(=O)O[C@H]3[C@H](OC(=O)[C@H](O)[C@H](C=C(C)C)NC(=O)CCCCC)C(C)=C1C4(C)C)[C@]1(OC(C)=O)COC1C[C@@H]2O` (stereo not given in full), for which the 50% inhibitory concentration (IC50) (in general, the concentration that gives 50% inhibition) in the experiment with A549 was found to be 25 nM; in the experiment with A121, 17 nM; in the experiment with HT-29, 28 nM; in the experiment on MCF7R, 137 nM; in the experiment on MCF7, 2.1 nM. For the same molecule, the Ratio in experiment [1] is given as 65.
With `CC(=O)O[C@@]12CO[C@@H]1C[C@H](O)[C@@]1(C)C(=O)[C@H](O)C3=C(C)[C@@H](OC(=O)[C@H](O)[C@@H](NC(=O)OC(C)(C)C)c4ccccc4)[C@H](O)[C@@](O)([C@@H](OC(=O)c4ccccc4)C12)C3(C)C` (stereo not given in full), the IC50 in the experiment with MCF7R is > 1000 nM.
With `CCCCCC(=O)N[C@@H](C=C(C)C)[C@@H](O)C(=O)O[C@@H]1C(C)=C2[C@@H](OC(=O)N(C)C)C(=O)[C@@]3(C)C([C@H](OC(=O)c4ccccc4)[C@@]4(OC(=O)O[C@@H]14)C2(C)C)[C@]1(OC(C)=O)COC1C[C@@H]3O` (stereo not given in full), the IC50 with A549 amounted to 5.5 nM; in the experiment with A121 it was 4.8 nM; in the experiment with HT-29, 5.1 nM; in the experiment on MCF7R, 295 nM; with MCF7, 1.7 nM.
For the molecule `CC(=O)O[C@@]12COC1C[C@H](O)[C@@]1(C)C(=O)[C@H](O)C3=C(C)[C@@H](OC(=O)[C@H](O)[C@H](CC(C)(C)C)NC(=O)OC(C)(C)C)[C@@H]4OC(=O)O[C@]4([C@@H](OC(=O)c4ccccc4)C21)C3(C)C` (stereo not given in full), the half-inhibitory concentration (IC50) with A549 was 51 nM; in the experiment on A121 it was 106 nM; with HT-29, 52 nM; with MCF7R it was > 1000 nM; with MCF7, 48 nM.
Consider `CCCCCC(=O)N[C@@H](c1ccccc1)[C@@H](O)C(=O)O[C@@H]1C(C)=C2[C@@H](O)C(=O)[C@@]3(C)C([C@H](OC(=O)c4ccccc4)[C@@]4(OC(=O)O[C@@H]14)C2(C)C)[C@]1(OC(C)=O)COC1C[C@@H]3O` (stereo not given in full), for which the half-inhibitory concentration (IC50) was 389 nM in the experiment with A549; 330 nM in the experiment on A121; 157 nM with HT-29; > 1000 nM in the experiment with MCF7R; 13 nM with MCF7.
In the case of `CC(=O)O[C@@]12COC1C[C@H](O)[C@@]1(C)C(=O)[C@H](OC(=O)N(C)C)C3=C(C)[C@@H](OC(=O)[C@H](O)[C@H](C=C(C)C)NC(=O)OC(C)(C)C)[C@@H]4OC(=O)O[C@]4([C@@H](OC(=O)c4ccccc4)C21)C3(C)C` (stereo not given in full), the half-maximal inhibitory concentration (IC50) in the experiment with A549 was determined as 0.6 nM; with A121, 0.7 nM; in the experiment with HT-29 it was 1.2 nM; in the experiment with MCF7R, 33 nM; in the experiment with MCF7, 0.4 nM. Further, the Ratio in experiment [1] is on record as 83.
For the molecule `CCC[C@H](NC(=O)OC(C)(C)C)[C@@H](O)C(=O)O[C@@H]1C(C)=C2[C@@H](OC(C)=O)C(=O)[C@@]3(C)C([C@H](OC(=O)c4ccccc4)[C@@]4(OC(=O)O[C@@H]14)C2(C)C)[C@]1(OC(C)=O)COC1C[C@@H]3O` (stereo not given in full), the IC50 in the experiment with A549 was determined as 4.7 nM; in the experiment with A121, 2.3 nM; with HT-29, 4.8 nM; in the experiment with MCF7R, 201 nM; with MCF7 it was 4.6 nM. In experiment [1], the Ratio came out at 44.
Turning to `CC(=O)O[C@@]12COC1C[C@H](O)[C@@]1(C)C(=O)[C@H](O)C3=C(C)[C@@H](OC(=O)[C@H](O)[C@@H](NC(=O)c4ccccc4)c4ccccc4)[C@@H]4OC(=O)O[C@]4([C@@H](OC(=O)c4ccccc4)C21)C3(C)C` (stereo not given in full), the half-inhibitory concentration (IC50) with A549 is 33 nM; in the experiment on A121 it was 105 nM; in the experiment with HT-29, 24 nM; in the experiment with MCF7R, > 1000 nM; with MCF7 it was 11 nM.
With `CCC[C@H](NC(=O)OC(C)(C)C)[C@@H](O)C(=O)O[C@@H]1C(C)=C2[C@@H](O)C(=O)[C@@]3(C)C([C@H](OC(=O)c4ccccc4)[C@@]4(OC(=O)O[C@@H]14)C2(C)C)[C@]1(OC(C)=O)COC1C[C@@H]3O` (stereo not given in full), the IC50 with A549 amounted to 4.4 nM; in the experiment with A121, 2.1 nM; in the experiment with HT-29, 3.8 nM; in the experiment on MCF7R, 265 nM; in the experiment on MCF7, 4.2 nM. Further, in experiment [1], the Ratio came out at 92.
As for `CCCCCC(=O)N[C@@H](C=C(C)C)[C@@H](O)C(=O)O[C@@H]1C(C)=C2[C@@H](OC(=O)C3CC3)C(=O)[C@@]3(C)C([C@H](OC(=O)c4ccccc4)[C@@]4(OC(=O)O[C@@H]14)C2(C)C)[C@]1(OC(C)=O)COC1C[C@@H]3O` (stereo not given in full), the IC50 in the experiment on A549 was found to be 18 nM; in the experiment on A121, 12 nM; in the experiment with HT-29 it was 16 nM; in the experiment with MCF7R, 321 nM; in the experiment on MCF7, 3.2 nM. For the same molecule, in experiment [1], the Ratio was 100.
Regarding `C/C=C/C(=O)O[C@H]1C(=O)[C@@]2(C)C([C@H](OC(=O)c3ccccc3)[C@]34OC(=O)O[C@H]3[C@H](OC(=O)[C@H](O)[C@H](C=C(C)C)NC(=O)OC(C)(C)C)C(C)=C1C4(C)C)[C@]1(OC(C)=O)COC1C[C@@H]2O` (stereo not given in full), the IC50 with A549 was 0.5 nM; in the experiment on A121, 0.8 nM; in the experiment with HT-29 it was 1.5 nM; in the experiment with MCF7R, 17 nM; with MCF7, 0.4 nM. For the same molecule, in experiment [1], the Ratio is given as 43.
`CC(=O)O[C@@]12COC1C[C@H](O)[C@@]1(C)C(=O)[C@H](O)C3=C(C)[C@@H](OC(=O)[C@H](O)[C@H](CC(C)C)NC(=O)OC(C)(C)C)[C@@H]4OC(=O)O[C@]4([C@@H](OC(=O)c4ccccc4)C21)C3(C)C` (stereo not given in full): the IC50 stood at 1.8 nM in the experiment on A549; 1 nM with A121; 3.4 nM in the experiment with HT-29; 385 nM in the experiment with MCF7R; 2.7 nM in the experiment with MCF7.
For the molecule `CC(=O)O[C@H]1C(=O)[C@@]2(C)C([C@H](OC(=O)c3ccccc3)[C@]34OC(=O)O[C@H]3[C@H](OC(=O)[C@H](O)[C@@H](NC(=O)OC(C)(C)C)c3ccco3)C(C)=C1C4(C)C)[C@]1(OC(C)=O)COC1C[C@@H]2O` (stereo not given in full), the IC50 in the experiment on A549 was found to be 0.5 nM; in the experiment on A121, 0.4 nM; with HT-29 it was 0.6 nM; in the experiment with MCF7R, 49 nM; with MCF7, 0.5 nM. Besides, in experiment [1], the Ratio worked out at 96.
For `CC(=O)O[C@@]12COC1C[C@H](O)[C@@]1(C)C(=O)[C@H](O)C3=C(C)[C@@H](OC(=O)[C@H](O)[C@@H](NC(=O)OC(C)(C)C)c4ccccc4)[C@@H]4OC(=O)O[C@]4([C@@H](OC(=O)c4ccccc4)C21)C3(C)C` (stereo not given in full), the IC50 turned out to be 2.1 nM in the experiment with A549; 6.2 nM with A121; 1.8 nM with HT-29; 543 nM in the experiment with MCF7R; 1.8 nM in the experiment on MCF7. The Ratio in experiment [1] is listed as 302.
Turning to `CC(=O)O[C@@]12COC1C[C@H](O)[C@@]1(C)C(=O)[C@H](O)C3=C(C)[C@@H](OC(=O)[C@H](O)[C@@H](NC(=O)OC(C)(C)C)c4ccco4)[C@@H]4OC(=O)O[C@]4([C@@H](OC(=O)c4ccccc4)C21)C3(C)C` (stereo not given in full), the half-maximal inhibitory concentration (IC50) was found to be 0.5 nM in the experiment on A549; 0.4 nM in the experiment with A121; 0.6 nM in the experiment on HT-29; 135 nM in the experiment with MCF7R; 0.5 nM with MCF7. Besides, in experiment [1], the Ratio was determined as 270.
